According to PMC12217639 (Scientific Reports, 2025):
Peptide text beside a SMILES is read from it.

Experiments:
Format in all cases: cell-based, human
HIBEpiC cells = test: Membrane potential; conditions: 1 x 10^5 cells/mL, peptide 2.5, 5, 10, 20 µM, 1 h
Outline: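 A cell suspension at 1 × 10^5 cells/mL was incubated 1 h with peptide at 0 (control), 2.5, 5, 10 or 20 µM. The mixture was then loaded into a folded capillary cell, and zeta potential was read on a NanoZetasizer.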

[1] = tested on: PDO-L (ICC patient-derived organoid); test: Drug sensitivity experiment of organoids; conditions: by IC50, 24 h, CellTiter-Glo
[2] = tested on: PDO-K (ICC patient-derived organoid); test: Drug sensitivity experiment of organoids; conditions: by IC50, 24 h, CellTiter-Glo; for overall sensitivity of the three PDOs: overall across PDO-K, PDO-S and PDO-L
[3] = tested on: PDO-S (ICC patient-derived organoid); test: Drug sensitivity experiment of organoids; conditions: by IC50, 24 h, CellTiter-Glo

| Structure (SMILES) | change of zeta potential of normal cells after peptide treatment (HIBEpiC cells) | rank of therapeutic effect among the drugs, PDO-L [1] | rank of therapeutic effect among the drugs, PDO-K [2] | overall sensitivity of the three PDOs [2] | rank of therapeutic effect among the drugs, PDO-S [3] |
| --- | --- | --- | --- | --- | --- |
| CC(C)C[C@H](NC(=O)[C@H](CC(C)C)NC(=O)[C@H](CCCCN)NC(=O)[C@H](CCCCN)NC(=O)[C@H](CC(C)C)NC(=O)[C@H](CC(C)C)NC(=O)[C@H](CCCCN)NC(=O)[C@H](CCCCN)NC(=O)[C@H](CC(C)C)NC(=O)[C@H](CC(C)C)NC(=O)[C@H](CCCCN)NC(=O)[C@H](CCCCN)NC(=O)[C@H](CC(C)C)NC(=O)[C@@H](N)CC(C)C)C(N)=O [KL-8] (H-LLKKLLKKLLKKLL-NH2) | no statistically significant changes | best therapeutic effect | best therapeutic effect | highest sensitivity |  |
| CNC(=O)c1cc(Oc2ccc(NC(=O)Nc3ccc(Cl)c(C(F)(F)F)c3)cc2)ccn1 [Sorafenib, reference compound] |  |  |  | lowest sensitivity |  |
| Nc1ccn([C@@H]2O[C@H](CO)[C@@H](O)C2(F)F)c(=O)n1 [Gemcitabine] |  |  |  |  | most effective |
